Experimental findings from ChEMBL document CHEMBL4145690, “Rational Design and Structure Validation of a Novel Peptide Inhibitor of the Adenomatous-Polyposis-Coli (APC)-Rho-Guanine-Nucleotide-Exchange-Factor-4 (Asef) Interaction” (J Med Chem, 2018) are described below.

SMILES strings stand for the structures. Active and inactive are the calls of the source. The rule behind the calls is not given here. *1 amine or outer side, *2 acyl side, *3 side chain or, on linkers, in order; H or OH if unused. Where a SMILES comes first, the peptide text is derived from it. [ ]: non-standard residue; d: D form. The star is where a group is joined. X4 = O=C(C1(N[*:1])C[C@@H]2CC[C@H]1C2)[*:2]; X1 = O=C([C@H](Cc1ccc(Br)s1)N[*:1])[*:2]; X3 = O=C(c1cc2c(s1)CN([*:1])CC2)[*:2]; X2 = C=C(Br)C[C@H](N[*:1])C(=O)[*:2]; tBuAla = CC(C)(C)C[C@H](N)C(=O)O; hLeu = CC(C)CC[C@H](N)C(=O)O; Cbz = O=C(OCc1ccccc1)*

Experiment [1] deals with T1, Adenomatous polyposis coli protein (Homo sapiens, UniProt P25054). The experiment is described as follows: Binding affinity to His-tagged APC (unknown origin) assessed as residence time by surface plasmon resonance assay. The method in brief:
(§1)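 His-APC amine-coupled to a CM5 chip (EDC/NHS; protein in 50 mM Hepes, 300 mM NaCl, 1 mM EDTA, pH 7.5); BSA reference cell. Peptides injected in 0.05 M Hepes pH 7.5 at 30 µL/min; dissociation 6 min; regeneration with glycine-HCl pH 2.0. Kinetic constants fitted to a 1:1 Langmuir model.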

For experiment [2], the target named is T1, Adenomatous polyposis coli protein. The experiment is described as follows: Binding affinity to APC (unknown origin) at 37 degC by ITC method. The method in brief: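 ITC at 37 °C in 50 mM HEPES pH 7.5, 300 mM NaCl, 1 mM EDTA. Titrations were repeated three times.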
For experiment [3], the target named is T2, APC/Asef (Homo sapiens) (UniProt P25054+Q9NR80). Put plainly: Inhibition of Flag-APC (303 to 876 residues) (unknown origin) /HA-Asef (170 to 632 residues) (unknown origin) interaction expressed in HEK293T cell lysates at 10 uM incubated for 2 hrs by coimmunoprecipitation assay. The method in brief: (§2)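 HEK293T cells co-transfected with Flag-APC (303–876) and HA-Asef (170–632); lysed in RIPA after 24 h and lysate cleared. Supernatant incubated with compound (2 or 10 µM) or DMSO for 2 h at 4 °C, then anti-FLAG M2 gel overnight at 4 °C. Beads washed and proteins analysed by western blot (anti-HA, anti-Flag), single experiment.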

Experiment [4] has as its target T1, Adenomatous polyposis coli protein. The experiment is described as follows: Binding affinity to His-tagged APC (unknown origin) assessed as dissociation constant by surface plasmon resonance assay. The gist of the method:
as §1
(In SPR one partner is held on a chip, and binding of the other changes the refractive index at the surface.)

For experiment [5] the target is unchanged. The experiment is described as follows: Binding affinity to APC (unknown origin) assessed as association constant at 30 degC by ITC method. The method in brief:
(§3)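 ITC in 50 mM HEPES pH 7.5, 300 mM NaCl, 1 mM EDTA at 30 °C. Titrations were repeated three times. Kd, ΔG, ΔH and −TΔS are averages of the three independent experiments. L/P ratio gives sites per APC.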
Background: In ITC the heat of successive injections is recorded.

For experiment [6] the target is unchanged. The experiment is described as follows: Binding affinity to APC protein (303 to 739 residues) (unknown origin) incubated for 60 mins followed by probe addition and measured after 60 mins by competitive fluorescence polarization assay. The gist of the method: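 Peptide in DMSO preincubated with protein 60 min at room temperature with shaking; probe added, then 60 min more. Controls: blank, tracer only, complex only. IC50 from dose-response curves, mean of three independent experiments.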
On the technique in general: In fluorescence polarisation assays a small probe gives low polarisation when free and higher when bound to something large.

Experiment [7] has the same target. Put plainly: Reversible binding affinity to His-tagged APC (unknown origin) by surface plasmon resonance assay. The method in brief:
as §1

The target is the same in experiment [8]. Put plainly: Binding affinity to His-tagged APC (unknown origin) assessed as association constant by surface plasmon resonance assay. The gist of the method:
as §1

Experiment [9] has the same target. The experiment is described as follows: Binding affinity to APC (unknown origin) assessed as induction of blue shifts in fluorescence for APC-compound complexes at 35 uM incubate fro 30 mins by tryptophan fluorescence measurements assay. The method in brief:
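APC protein (5 µM) alone or with peptide at 35 µM in 50 mM Hepes pH 7.5, 300 mM NaCl, 1 mM EDTA, 50 µL. Incubated 30 min at room temperature with gentle shaking. Tryptophan excited at 280 nm; emission scanned 300–500 nm. Run in triplicate.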

The target is the same in experiment [10]. The experiment is described as follows: Binding affinity to APC (unknown origin) at 30 degC by ITC method. The method in brief: as §3
Experiment [11] has the same target. Put plainly: Binding affinity to His-tagged APC (unknown origin) by surface plasmon resonance assay. The method in brief: as §1
Experiment [12] concerns the target T2, APC/Asef (Homo sapiens). Put plainly: Inhibition of Flag-APC (303 to 876 residues) (unknown origin) /HA-Asef (170 to 632 residues) (unknown origin) interaction expressed in HEK293T cell lysates incubated for 2 hrs by coimmunoprecipitation assay. The gist of the method:
as §2

Experiment [13] has as its target T1, Adenomatous polyposis coli protein. The experiment is described as follows: Binding affinity to APC (unknown origin) assessed as intramolecular hydrogen bond formation by 1H nuclear magnetic resonance based hydrogen-deuterium-exchange assay.

T1 sequence (P25054 whole entry): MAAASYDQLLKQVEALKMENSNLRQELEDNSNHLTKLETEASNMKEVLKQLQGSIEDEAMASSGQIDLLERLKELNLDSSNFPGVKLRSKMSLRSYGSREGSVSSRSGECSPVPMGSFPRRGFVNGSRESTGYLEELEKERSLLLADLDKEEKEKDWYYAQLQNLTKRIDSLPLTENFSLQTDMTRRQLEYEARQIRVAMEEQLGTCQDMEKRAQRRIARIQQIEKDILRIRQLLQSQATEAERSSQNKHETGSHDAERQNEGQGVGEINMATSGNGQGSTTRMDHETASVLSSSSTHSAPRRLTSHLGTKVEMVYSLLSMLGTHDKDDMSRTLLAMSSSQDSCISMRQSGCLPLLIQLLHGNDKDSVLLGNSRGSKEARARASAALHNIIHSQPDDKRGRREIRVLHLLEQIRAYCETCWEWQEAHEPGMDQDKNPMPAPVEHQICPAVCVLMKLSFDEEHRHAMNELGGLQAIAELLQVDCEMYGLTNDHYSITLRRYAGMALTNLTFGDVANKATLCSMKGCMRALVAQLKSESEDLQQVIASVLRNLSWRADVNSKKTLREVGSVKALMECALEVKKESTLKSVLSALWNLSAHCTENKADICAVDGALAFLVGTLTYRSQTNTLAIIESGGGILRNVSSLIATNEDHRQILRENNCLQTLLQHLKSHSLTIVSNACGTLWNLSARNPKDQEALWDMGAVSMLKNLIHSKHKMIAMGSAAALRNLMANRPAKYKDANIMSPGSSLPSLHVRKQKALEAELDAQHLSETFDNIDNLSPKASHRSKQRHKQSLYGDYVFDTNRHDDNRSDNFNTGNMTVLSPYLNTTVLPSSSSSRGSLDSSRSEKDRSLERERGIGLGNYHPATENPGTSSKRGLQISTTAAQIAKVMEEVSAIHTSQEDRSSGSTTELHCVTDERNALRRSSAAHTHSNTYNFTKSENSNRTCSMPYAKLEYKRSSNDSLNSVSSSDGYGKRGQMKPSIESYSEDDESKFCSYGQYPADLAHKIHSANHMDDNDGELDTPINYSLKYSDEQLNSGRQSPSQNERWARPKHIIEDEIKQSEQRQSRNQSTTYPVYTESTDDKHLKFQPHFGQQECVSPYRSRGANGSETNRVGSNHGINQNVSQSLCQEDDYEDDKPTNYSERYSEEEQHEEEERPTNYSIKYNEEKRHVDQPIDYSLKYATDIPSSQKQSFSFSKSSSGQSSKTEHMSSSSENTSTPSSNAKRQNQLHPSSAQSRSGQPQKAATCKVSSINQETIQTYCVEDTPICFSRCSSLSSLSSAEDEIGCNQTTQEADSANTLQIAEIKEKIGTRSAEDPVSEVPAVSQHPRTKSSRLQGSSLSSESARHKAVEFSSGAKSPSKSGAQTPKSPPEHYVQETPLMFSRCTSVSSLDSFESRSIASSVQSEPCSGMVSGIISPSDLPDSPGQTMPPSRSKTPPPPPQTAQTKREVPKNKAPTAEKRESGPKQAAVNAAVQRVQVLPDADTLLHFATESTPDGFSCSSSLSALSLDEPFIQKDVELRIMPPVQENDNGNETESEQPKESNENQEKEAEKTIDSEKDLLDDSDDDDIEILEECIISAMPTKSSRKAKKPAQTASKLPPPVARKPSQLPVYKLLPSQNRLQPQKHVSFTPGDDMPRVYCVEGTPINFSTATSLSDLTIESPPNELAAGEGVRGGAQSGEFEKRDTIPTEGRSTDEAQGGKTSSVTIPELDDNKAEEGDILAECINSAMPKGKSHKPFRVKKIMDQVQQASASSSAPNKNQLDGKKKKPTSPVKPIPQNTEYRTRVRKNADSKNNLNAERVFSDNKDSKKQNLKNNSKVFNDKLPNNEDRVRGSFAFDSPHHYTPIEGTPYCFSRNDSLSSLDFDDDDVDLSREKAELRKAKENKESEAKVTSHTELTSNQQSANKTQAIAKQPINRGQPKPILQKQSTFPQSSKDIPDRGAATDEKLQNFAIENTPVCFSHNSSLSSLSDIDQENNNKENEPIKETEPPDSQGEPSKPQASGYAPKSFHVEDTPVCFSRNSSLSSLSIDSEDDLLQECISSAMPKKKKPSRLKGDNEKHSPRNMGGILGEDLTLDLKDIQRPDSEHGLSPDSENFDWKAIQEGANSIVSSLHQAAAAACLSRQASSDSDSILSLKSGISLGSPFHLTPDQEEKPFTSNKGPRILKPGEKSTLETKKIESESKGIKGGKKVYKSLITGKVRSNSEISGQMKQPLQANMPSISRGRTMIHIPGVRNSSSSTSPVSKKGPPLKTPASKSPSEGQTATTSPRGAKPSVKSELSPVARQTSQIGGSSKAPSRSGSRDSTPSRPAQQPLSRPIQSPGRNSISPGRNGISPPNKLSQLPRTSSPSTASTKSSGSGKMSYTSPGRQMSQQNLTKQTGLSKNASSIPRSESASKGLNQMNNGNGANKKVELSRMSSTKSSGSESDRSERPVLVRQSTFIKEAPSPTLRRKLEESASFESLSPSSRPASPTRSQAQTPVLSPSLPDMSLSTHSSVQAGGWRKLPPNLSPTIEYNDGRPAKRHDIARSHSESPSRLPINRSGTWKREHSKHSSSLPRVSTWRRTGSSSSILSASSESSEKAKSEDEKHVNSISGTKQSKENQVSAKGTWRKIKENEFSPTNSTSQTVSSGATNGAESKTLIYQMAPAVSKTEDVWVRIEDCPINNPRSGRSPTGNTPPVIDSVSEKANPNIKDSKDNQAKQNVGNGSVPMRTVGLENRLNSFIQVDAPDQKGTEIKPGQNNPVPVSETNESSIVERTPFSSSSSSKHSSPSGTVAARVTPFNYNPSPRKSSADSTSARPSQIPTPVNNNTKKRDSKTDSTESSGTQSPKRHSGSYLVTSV

On to `CC(C)C[C@H](NC(=O)[C@H](C)NC(=O)[C@H](CCC(=O)O)NC(=O)CNC(=O)[C@H](C)NC(=O)OCc1ccccc1)C(=O)N[C@@H](Cc1ccc(O)cc1)C(=O)N[C@@H](CCC(=O)O)C(N)=O` (Cbz-AGEALYE-NH2), for which, in experiment [1], the TIME was determined as 0.00333 h. Further, the Kd was 1800 nM in experiment [2], 210 nM in [10] and 430 nM in experiment [11]. Further, the inhibition entry in experiment [3] is “Active”. Besides, the values for the K in experiment [4], in experiment [5] and in experiment [8] were 8.2 ×10⁻² /s, 4.71 ×10⁶ /M and 1.92 ×10⁵ /M/s, respectively. The compound further showed an IC50 in [6] of 1090 nM. Moreover, the Activity result in [7] is “Dose-dependent effect”. Further, the result in [9] was Active.
Regarding `CC(C)C[C@H](NC(=O)[C@H](CO)NC(=O)[C@H](CCC(=O)O)NC(=O)CNC(=O)[C@H](C)NC(=O)OCc1ccccc1)C(=O)N[C@@H](Cc1ccc(O)cc1)C(=O)N[C@@H](CCC(=O)O)C(N)=O` (Cbz-AGESLYE-NH2), the TIME in [1] was found to be 0.00417 h. In addition, the inhibition entry in experiment [12] and in [7] was “Dose-dependent effect” throughout. Further, the equilibrium dissociation constant (Kd) worked out at 210 nM in experiment [2], 12 nM in experiment [10] and 220 nM in experiment [11]. For the same compound, the values for the K in experiment [4], in experiment [5] and in [8] were 6.7 ×10⁻² /s, 8.21 ×10⁷ /M and 3.05 ×10⁵ /M/s, respectively. In addition, in experiment [6], the IC50 stood at 250 nM. The outcome in experiment [9] and in [13] was Active.
With `C[C@H](NC(=O)OCc1ccccc1)C(=O)NCC(=O)N[C@@H](CCC(=O)O)C(=O)N[C@@H](CO)C(=O)N[C@@H](Cc1ccc(Br)s1)C(=O)N[C@@H](Cc1ccc(O)cc1)C(=O)N[C@@H](CCC(=O)O)C(N)=O` (Cbz-AGES[X1]YE-NH2), the concentration for half-maximal inhibition (IC50) in [6] turned out to be 5000 nM.
In experiment [6], `C=C(Br)C[C@H](NC(=O)[C@H](CO)NC(=O)[C@H](CCC(=O)O)NC(=O)CNC(=O)[C@H](C)NC(=O)OCc1ccccc1)C(=O)N[C@@H](Cc1ccc(O)cc1)C(=O)N[C@@H](CCC(=O)O)C(N)=O` (Cbz-AGES[X2]YE-NH2) gave a half-maximal inhibitory concentration (IC50) of 1820 nM. This IC50 is about 2.7-fold lower than that of the compound before.
Consider `C[C@H](NC(=O)OCc1ccccc1)C(=O)NCC(=O)N[C@@H](CCC(=O)O)C(=O)N[C@@H](CO)C(=O)NC1(C(=O)N[C@@H](Cc2ccc(O)cc2)C(=O)N[C@@H](CCC(=O)O)C(N)=O)C[C@@H]2CC[C@H]1C2` (stereo not given in full) (Cbz-AGES[X4]YE-NH2), for which the IC50 in experiment [6] came out at 128000 nM.
As to `CC(C)CC[C@H](NC(=O)[C@H](CO)NC(=O)[C@H](CCC(=O)O)NC(=O)CNC(=O)[C@H](C)NC(=O)OCc1ccccc1)C(=O)N[C@@H](Cc1ccc(O)cc1)C(=O)N[C@@H](CCC(=O)O)C(N)=O` (Cbz-AGES[hLeu]YE-NH2), the IC50 in experiment [6] turned out to be 840 nM.
As to `C[C@H](NC(=O)OCc1ccccc1)C(=O)NCC(=O)N[C@@H](CCC(=O)O)C(=O)N[C@@H](CO)C(=O)N[C@@H](CC(C)(C)C)C(=O)N[C@@H](Cc1ccc(O)cc1)C(=O)N[C@@H](CCC(=O)O)C(N)=O` (Cbz-AGES[tBuAla]YE-NH2), the half-inhibitory concentration (IC50) in experiment [6] turned out to be 1780 nM. This IC50 lies about 2.1-fold higher than the previous one.
`CC(C)C[C@H](NC(=O)[C@H](Cc1ccc(O)cc1)NC(=O)[C@H](CCC(=O)O)NC(=O)CNC(=O)[C@H](C)NC(=O)OCc1ccccc1)C(=O)N[C@@H](Cc1ccc(O)cc1)C(=O)N[C@@H](CCC(=O)O)C(N)=O` (Cbz-AGEYLYE-NH2): in experiment [6], the IC50 was determined as 5460 nM.
As to `C[C@H](NC(=O)OCc1ccccc1)C(=O)NCC(=O)N[C@@H](CCC(=O)O)C(=O)N1CCc2cc(C(=O)N[C@@H](Cc3ccc(O)cc3)C(=O)N[C@@H](CCC(=O)O)C(N)=O)sc2C1` (Cbz-AGE[X3]YE-NH2), the dissociation constant Kd entry in experiment [6] is given as “Not Active”.

A word on the Kd: it is the equilibrium constant for the complex coming apart. Higher therefore signals weaker binding. Broadly, the IC50 is the concentration needed to halve the response being measured.
